{"data": "Published values of several laboratories", "target": "Serine/threonine-protein kinase Nek1 (NEK1, Homo sapiens, UniProt Q96PY6)", "Sequence (Q96PY6 1-1258, as in one of the studies)": "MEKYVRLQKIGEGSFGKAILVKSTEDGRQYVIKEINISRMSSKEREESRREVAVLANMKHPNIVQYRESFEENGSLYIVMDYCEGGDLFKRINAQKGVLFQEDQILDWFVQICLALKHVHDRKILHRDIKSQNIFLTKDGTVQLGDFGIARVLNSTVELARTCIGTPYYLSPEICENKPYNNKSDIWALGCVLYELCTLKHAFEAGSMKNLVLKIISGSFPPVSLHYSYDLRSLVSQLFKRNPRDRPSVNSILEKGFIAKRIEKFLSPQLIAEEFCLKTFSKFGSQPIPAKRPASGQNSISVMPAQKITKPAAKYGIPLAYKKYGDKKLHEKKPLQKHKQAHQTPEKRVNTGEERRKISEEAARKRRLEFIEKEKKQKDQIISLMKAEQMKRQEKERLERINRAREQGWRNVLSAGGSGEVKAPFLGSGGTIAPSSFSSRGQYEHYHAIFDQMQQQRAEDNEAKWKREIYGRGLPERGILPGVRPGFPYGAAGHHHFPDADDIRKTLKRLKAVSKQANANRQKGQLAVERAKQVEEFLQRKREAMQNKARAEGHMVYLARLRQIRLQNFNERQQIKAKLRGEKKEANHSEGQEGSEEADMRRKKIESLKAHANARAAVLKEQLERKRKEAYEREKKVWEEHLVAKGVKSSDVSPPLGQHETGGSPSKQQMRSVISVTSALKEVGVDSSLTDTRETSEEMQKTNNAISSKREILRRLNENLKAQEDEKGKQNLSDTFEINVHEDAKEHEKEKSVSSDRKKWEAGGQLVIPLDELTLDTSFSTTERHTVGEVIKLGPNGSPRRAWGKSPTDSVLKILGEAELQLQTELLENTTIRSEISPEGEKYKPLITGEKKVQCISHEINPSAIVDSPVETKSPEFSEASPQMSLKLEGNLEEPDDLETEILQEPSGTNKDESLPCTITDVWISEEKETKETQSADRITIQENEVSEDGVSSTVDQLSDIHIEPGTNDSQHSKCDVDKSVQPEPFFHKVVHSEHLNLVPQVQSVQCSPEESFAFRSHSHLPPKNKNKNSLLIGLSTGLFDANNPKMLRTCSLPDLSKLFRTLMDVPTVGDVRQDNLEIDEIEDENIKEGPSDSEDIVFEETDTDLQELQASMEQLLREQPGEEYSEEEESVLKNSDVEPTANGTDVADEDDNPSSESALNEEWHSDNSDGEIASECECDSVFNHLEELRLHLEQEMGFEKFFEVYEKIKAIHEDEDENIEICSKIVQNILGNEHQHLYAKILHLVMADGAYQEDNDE", "note": "Compare with care: the assays were run in different laboratories."}
{"Compound": "O=C(c1ccc(Nc2ncc(Cl)c(-c3ccc(Cl)s3)n2)cc1)N1CCC(N2CCCC2)CC1", "observed": "binding", "technique": "competition with immobilised ligand", "tested at": "1 µM", "remaining binding": "23%"}
{"Compound": "N[C@H]1CCN(c2nccc(-c3cnn4ncccc34)n2)C1", "observed": "binding", "tested at": "1 µM", "remaining binding": "97%"}
{"Compound": "COc1ncc2cc3ccccc3nc2c1C#N", "observed": "cell-free assay", "technique": "competition with immobilised ligand", "tested at": "5 µM", "remaining binding": "100%"}
{"Compound": "O=C(N[C@H]1CCCCC/C=C\\C2C[C@@]2(C(=O)O)NC(=O)[C@@H]2C[C@@H](Oc3ccncc3)CN2C1=O)OC1CCCC1 (stereo partly shown)", "observed": "binding", "technique": "competition with immobilised ligand", "tested at": "1 µM", "remaining binding": "100%"}
{"Compound": "O=C(NCCCN1CCOCC1)c1ccc(Nc2ncc(Cl)c(-c3ccc(Cl)s3)n2)cc1", "observed": "binding", "technique": "competition with immobilised ligand", "tested at": "1 µM", "remaining binding": "76%"}
{"Compound": "Cc1cnn2ncc(-c3ccnc(N(C)C)n3)c2c1", "observed": "binding", "tested at": "1 µM", "remaining binding": "100%"}
{"Compound": "COc1cnc(Nc2cccc(S(N)(=O)=O)c2)nc1N1CCN(c2ccccc2)C(=O)C1", "observed": "binding", "technique": "competition with immobilised ligand", "tested at": "1 µM", "remaining binding": "100%"}
{"Compound": "CN(C)c1nccc(-c2cnn3ncccc23)n1", "observed": "binding", "tested at": "1 µM", "remaining binding": "88%"}
{"Compound": "CNC(=O)[C@@H]1CC[C@@H](n2c(-c3ccc4cnccc4c3)nc3ccc(C(=O)NCc4cccc(C(N)=O)c4)cc32)C1", "observed": "binding", "technique": "competition with immobilised ligand", "tested at": "1 µM", "remaining binding": "100%"}
{"Compound": "Nc1ncc2c(n1)-c1c([nH]c3ccc(C#CC4CC4)cc13)CCCC2", "observed": "binding", "technique": "competition with immobilised ligand", "tested at": "1 µM", "remaining binding": "100%"}
{"Compound": "O=C(NS(=O)(=O)c1ccc(NCC2CCOCC2)c([N+](=O)[O-])c1)c1ccc(N2CCN(Cc3ccc(C(F)(F)F)cc3-c3ccc(Cl)cc3)CC2)cc1Oc1cnc2[nH]ccc2c1", "observed": "cell-free assay", "technique": "competition with immobilised ligand", "tested at": "1 µM", "remaining binding": "99%"}
{"Compound": "O=C(NCC1CCOCC1)c1n[nH]cc1NC(=O)c1c(F)cccc1F", "observed": "binding", "technique": "competition with immobilised ligand", "tested at": "1 µM", "remaining binding": "100%"}
{"Compound": "NS(=O)(=O)c1cc(NC(=O)C2(c3ccccc3Cl)CC2)ccc1Oc1cccc(Cl)c1", "observed": "cell-free assay", "technique": "competition with immobilised ligand", "tested at": "1 µM", "remaining binding": "100%"}
{"Compound": "CN(c1nccc(-c2cnn3ncccc23)n1)C1CC1", "observed": "binding", "tested at": "1 µM", "remaining binding": "100%"}
{"Compound": "O=C(O)c1cc(-c2ccc(C3CCNCC3)cc2)c2ccc(-c3ccc(C(F)(F)F)cc3)cc2c1", "observed": "cell-free assay", "technique": "competition with immobilised ligand", "tested at": "1 µM", "remaining binding": "100%"}
{"Compound": "O=C(NCCCN1CCOCC1)c1ccc(Nc2nccc(-c3cc4ccccc4s3)n2)cc1", "observed": "binding", "technique": "competition with immobilised ligand", "tested at": "1 µM", "remaining binding": "72%"}
{"Compound": "Nc1cnc(N2CCc3cc(S(=O)(=O)Nc4c(F)cc(Cl)cc4F)cc(N4CCCC4=O)c32)nc1", "observed": "binding", "technique": "competition with immobilised ligand", "tested at": "1 µM", "remaining binding": "46%"}
{"Compound": "FC(F)(F)Oc1cccc(-c2cnc3ccc(-c4ccncc4)nn23)c1", "observed": "cell-free assay", "technique": "competition with immobilised ligand", "tested at": "5 µM", "remaining binding": "78%"}
{"Compound": "CN(c1ccnc(CNc2nc(Nc3ccc4c(c3)CC(=O)N4)ncc2C(F)(F)F)n1)S(C)(=O)=O", "observed": "cell-free assay", "technique": "competition with immobilised ligand", "tested at": "1 µM", "remaining binding": "51%"}
{"Compound": "C[C@@H]1CCN(c2nccc(-c3cnn4ncccc34)n2)C1", "observed": "binding", "tested at": "1 µM", "remaining binding": "100%"}
{"Compound": "CNC(=O)Nc1ccc2c(c1)CC[C@@]21OC(=O)N(CC(=O)N(Cc2ccc(F)cc2)[C@@H](C)C(F)(F)F)C1=O", "observed": "cell-free assay", "technique": "competition with immobilised ligand", "tested at": "1 µM", "remaining binding": "100%"}
{"Compound": "F[C@@H]1CCN(c2nccc(-c3cnn4ncccc34)n2)C1", "observed": "binding", "tested at": "1 µM", "remaining binding": "100%"}
